Measured values as given in ChEMBL document CHEMBL4138228, “Substituted carbamothioic amine-1-carbothioic thioanhydrides as novel trichomonicidal fungicides: Design, synthesis, and biology” (Eur J Med Chem, 2018).
≈ marks a conversion by molar mass, not a printed value. Calls of active or inactive are those of the source. The rule behind the calls is not given here.

Tests used:
[1] = Cmax in Sprague-Dawley rat at 50 mg/kg, po measured up to 24 hrs by LC-MS/MS analysis; assay type: ADME, organism-based; set-up: dose 50 mg/kg, route oral; details: in vivo
Summary of the method: (§1)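 Male rats fasted 12-16 h before dosing (n = 4 per time point). Each received a single 50 mg/kg oral dose as a 12.5 mg/mL suspension in 1% w/v gum acacia in water, given by feeding needle. Serum was sampled up to 24 h, cleaned up by protein precipitation and assayed by LC-MS/MS (MRM, phenacetin internal standard, linear 1-200 ng/mL). Parameters were derived by non-compartmental analysis.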

Trichomonas vaginalis [2] = assay: Antitrichomonas activity against metronidazole-susceptible Trichomonas vaginalis infected in mouse assessed as growth of abscess at 50 to 100 mg/kg, po administered for […] post last dose (reference value: 96.55 mm'2); assay type: functional
Rattus norvegicus [3] = assay: AUClast in Sprague-Dawley rat at 50 mg/kg, po measured up to 24 hrs by LC-MS/MS analysis; assay type: ADME, organism-based; set-up: time < 24 hr, dose 50 mg/kg, route oral; details: in vivo; summary of the method: as §1
Trichomonas vaginalis [4] = assay: Inhibition of free sulfhydryl group in Trichomonas vaginalis at MIC after 24 hrs by mBBr dye-based fluorescence microscopic method
Summary of the method: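 Cells were pelleted (700 xg, 10 min, 4°C) and washed in PBS. They were then labelled in the dark with a fluorometric thiol detector prediluted 100x. Imaging used epifluorescence microscopy through a UV-1A filter, with the same exposure for all samples, and was assessed qualitatively.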

Candida albicans [5] = assay: Antifungal activity against Candida albicans ATCC 14053 after 48 hrs by broth microdilution method; assay type: functional; details: ATCC 14053, 48 h
Summary of the method: (§2)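 Broth microdilution per NCCLS guidelines in MOPS-buffered RPMI 1640; starting inoculum 1-5 x 10^3 CFU/mL; plates incubated at 35 °C; MIC recorded after 48 h; fluconazole as reference; experiments repeated three times.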

Sporothrix schenckii = assay: Antifungal activity against Sporothrix schenckii after 48 hrs by broth microdilution method; assay type: functional; summary of the method: as §2
Nakaseomyces glabratus = assay: Antifungal activity against Candida glabrata ATCC 2001 after 48 hrs by broth microdilution method; assay type: functional; details: ATCC 2001, 48 h; summary of the method: as §2
Candida parapsilosis = assay: Antifungal activity against Candida parapsilosis ATCC 22019 after 48 hrs by broth microdilution method; assay type: functional; details: Lodderomyces parapsilosis, ATCC 22019, 48 h; summary of the method: as §2
Trichomonas vaginalis [6] = assay: Potency index, ratio of metronidazole MIC to test compound MIC for metronidazole-resistant Trichomonas vaginalis CDC085 ATCC 50143; assay type: functional
Candida albicans [7] = assay: Antifungal activity against Candida albicans ATCC 66027 after 48 hrs by broth microdilution method; assay type: functional; details: ATCC 66027, 48 h; summary of the method: as §2
Rattus norvegicus [8] = assay: Volume of distribution at steady state in Sprague-Dawley rat at 50 mg/kg, po measured up to 24 hrs by LC-MS/MS analysis; assay type: ADME, organism-based; details: in vivo; summary of the method: as §1
Candida albicans [9] = assay: Antifungal activity against Candida albicans patient isolate after 48 hrs by broth microdilution method; assay type: functional; summary of the method: as §2
Candida albicans [10] = assay: Antifungal activity against Candida albicans ATCC 10231 after 48 hrs by broth microdilution method; assay type: functional; details: ATCC 10231, 48 h; summary of the method: as §2
Plasmodium falciparum [11] = assay: Antimalarial activity against chloroquine-sensitive Plasmodium falciparum 3D7 infecetd in RBC after 72 hrs by SYBR Green dye-based fluorescence assay; assay type: functional, organism-based; details: 3D7, Erythrocyte
Trichomonas vaginalis [12] = assay: Antitrichomonas activity against metronidazole-susceptible Trichomonas vaginalis infected in mouse assessed as growth of abscess at 100 mg/kg, po administered for 7 days measured on day 7 post last dose (reference value: 96.5 mm'2); assay type: functional
Trichomonas vaginalis [13] = assay: Antitrichomonas activity against metronidazole-resistant Trichomonas vaginalis CDC085 ATCC 50143 assessed as decrease in cell viability after 48 hrs by trypan blue exclusion method; assay type: functional; details: CDC085 ATCC 50143, 48 h
Plasmodium falciparum [14] = assay: Antimalarial activity against chloroquine-resistant Plasmodium falciparum K1 infecetd in RBC after 72 hrs by SYBR Green dye-based fluorescence assay; assay type: functional, organism-based; details: K1, Erythrocyte
Trichomonas vaginalis [15] = assay: Antitrichomonas activity against metronidazole-susceptible Trichomonas vaginalis infected in mouse assessed as growth of abscess at 50 mg/kg, po administered for 7 days measured on day 7 post last dose (reference value: 96.5 mm'2); assay type: functional
Rattus norvegicus [16] = assay: Clearance in Sprague-Dawley rat at 50 mg/kg, po measured up to 24 hrs by LC-MS/MS analysis; assay type: ADME, organism-based; details: in vivo; summary of the method: as §1
Trichomonas vaginalis [17] = assay: Antitrichomonas activity against metronidazole-susceptible Trichomonas vaginalis assessed as decrease in cell viability after 48 hrs by trypan blue exclusion method; assay type: functional
Cryptococcus neoformans = assay: Antifungal activity against Cryptococcus neoformans after 48 hrs by broth microdilution method; assay type: functional; summary of the method: as §2
Trichomonas vaginalis [18] = assay: Potency index, ratio of metronidazole MIC to test compound MIC for metronidazole-susceptible Trichomonas vaginalis; assay type: functional
[19] = tested on: Trichophyton mentagrophytes; assay: Antifungal activity against Trichophyton mentagrophytes after 48 hrs by broth microdilution method; assay type: functional; summary of the method: as §2
[20] = Tmax in Sprague-Dawley rat at 50 mg/kg, po measured up to 24 hrs by LC-MS/MS analysis; assay type: ADME, organism-based; details: in vivo; summary of the method: as §1
[21] = Selectivity index, ratio of IC50 for human HeLa cells to MIC for metronidazole-susceptible Trichomonas vaginalis; assay type: toxicity; details: read-out: Selectivity Index
[22] = Selectivity index, ratio of IC50 for human HeLa cells to MIC for metronidazole-resistant Trichomonas vaginalis CDC085 ATCC 50143; assay type: toxicity; details: read-out: Selectivity Index
[23] = Elimination half life in Sprague-Dawley rat at 50 mg/kg, po measured up to 24 hrs by LC-MS/MS analysis; assay type: ADME, organism-based; details: in vivo, read-out: beta t1/2 (converted); summary of the method: as §1
HeLa = assay: Cytotoxicity against human HeLa cells after 24 hrs by MTT assay; assay type: cell-based
Trichomonas vaginalis [24] = assay: Selectivity ratio of MIC for metronidazole-resistant Trichomonas vaginalis CDC085 ATCC 50143 to MIC for metronidazole-susceptible Trichomonas vaginalis; assay type: functional
Candida albicans [25] = assay: Antifungal activity against Candida albicans MTCC 183 after 48 hrs by broth microdilution method; assay type: functional; details: MTCC 183, 48 h; summary of the method: as §2

Structure (SMILES)	MIC (Candida albicans [5]) [µM]	MIC (Sporothrix schenckii) [µM]	MIC (Nakaseomyces glabratus) [µM]	MIC (Candida parapsilosis) [µM]	Ratio (Trichomonas vaginalis [6])	MIC (Candida albicans [7]) [µM]	MIC (Candida albicans [9]) [µM]	MIC (Candida albicans [10]) [µM]	IC50 (Plasmodium falciparum [11]) [nM]	MIC (Trichomonas vaginalis [13]) [µM]	IC50 (Plasmodium falciparum [14]) [nM]	Activity (Trichomonas vaginalis [15]) [mm2]	MIC (Trichomonas vaginalis [17]) [µM]	MIC (Cryptococcus neoformans) [µM]	Ratio (Trichomonas vaginalis [18])	MIC [19] [µM]	selectivity ratio [21]	selectivity ratio [22]	IC50 (HeLa) [mM]	MIC (Candida albicans [25]) [µM]	other results
CN(C)C(=S)SC(=S)N1CCN(c2ncccn2)CC1	153 (≈ 50.1 µg/mL)	153 (≈ 50.1 µg/mL)	153 (≈ 50.1 µg/mL)	153 (≈ 50.1 µg/mL)	9.5	38.2 (≈ 12.5 µg/mL)	153 (≈ 50.1 µg/mL)	153 (≈ 50.1 µg/mL)	760	38.2 (≈ 12.5 µg/mL)	1850	1.57	4.77 (≈ 1.56 µg/mL)	153 (≈ 50.1 µg/mL)	3.8	153 (≈ 50.1 µg/mL)	1050	131	> 5	76.5 (≈ 25 µg/mL)	Cmax [1]: 47.1 ng/mL; Activity (Trichomonas vaginalis [2]): 1 - 2.5 mm2; AUClast (Rattus norvegicus [3]): 140.5 ng·h/mL; inhibition (Trichomonas vaginalis [4]): Active; Vdss (Rattus norvegicus [8]): 12.6 L/kg; Activity (Trichomonas vaginalis [12]): 0.79 mm2; CL (Rattus norvegicus [16]): 4.9 L/h/kg; Tmax [20]: 2 h; half-life [23]: 156 min; selectivity ratio (Trichomonas vaginalis [24]): 8
CN(C)C(=S)SC(=S)N1CCN(C(=O)OC(C)(C)C)CC1	143 (≈ 49.9 µg/mL)	143 (≈ 49.9 µg/mL)	143 (≈ 49.9 µg/mL)	143 (≈ 49.9 µg/mL)	1.3 - 9.5	71.4 (≈ 25 µg/mL)	143 (≈ 49.9 µg/mL)	143 (≈ 49.9 µg/mL)	780	71.4 (≈ 25 µg/mL)	1740		17.9 (≈ 6.24 µg/mL)	143 (≈ 49.9 µg/mL)	1 - 3.8	143 (≈ 49.9 µg/mL)	73	18	1.31	143 (≈ 49.9 µg/mL)	
Cc1ncc([N+](=O)[O-])n1CCO [METRONIDAZOLE]										365 (≈ 62.6 µg/mL)		2.35	18.2 (≈ 3.12 µg/mL)				> 277	> 13	> 5		
CN(C)C(=S)SC(=S)N1CCN(C(=S)Nc2ccccc2)CC1	> 130	130 (≈ 50 µg/mL)	> 130	> 130	11.4	> 130	> 130	> 130	720	32.5 (≈ 12.5 µg/mL)	1660		8.1 (≈ 3.12 µg/mL)	> 130	2.2	130 (≈ 50 µg/mL)	> 617	> 154	> 5	> 130	
CN(C)C(=S)SC(=S)N1CCN(C(=O)c2ccco2)CC1	146 (≈ 50.1 µg/mL)	72.9 (≈ 25 µg/mL)	146 (≈ 50.1 µg/mL)	146 (≈ 50.1 µg/mL)	1.3 - 9.5	72.9 (≈ 25 µg/mL)	146 (≈ 50.1 µg/mL)	146 (≈ 50.1 µg/mL)	790	146 (≈ 50.1 µg/mL)	1760		18.2 (≈ 6.26 µg/mL)	146 (≈ 50.1 µg/mL)	1 - 3.8	72.9 (≈ 25 µg/mL)	130	16	2.38	72.9 (≈ 25 µg/mL)	
